ChEMBL document CHEMBL3421551, “Puupehenol, a potent antioxidant antimicrobial meroterpenoid from a Hawaiian deep-water Dactylospongia sp. sponge” (J Nat Prod, 2015)
Calls of active or inactive are those of the source. The calls are words filed in the database; no cut-off is given here.

How the values were obtained:
[1] = Antioxidant activity assessed as ferric reducing antioxidant power at 0.1 mg/ml by FRAP assay; assay type: physicochemical
Procedure, shortened: (§1)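 Working reagent was 300 mM acetate buffer (pH 3.6), 10 mM TPTZ in 40 mM HCl and 20 mM FeCl3·6H2O mixed 10:1:1 and warmed to 37 °C. A blank read at 595 nm was taken, then sample was added. After 8 min at room temperature, absorbance was read at 595 nm, in triplicate. FRAP values (μM) came from an FeSO4 standard curve (50–1000 μM) run on each plate.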

Bacillus cereus = test: Antimicrobial activity against Bacillus cereus at 10 ug/disc by disc diffusion assay; assay type: functional; details: read-out: IZ
Escherichia coli = test: Antimicrobial activity against Escherichia coli at 10 ug/disc by disc diffusion assay; assay type: functional; details: for zone of inhibition at 10 µg/disc: read-out: IZ
Procedure, shortened: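 Disc diffusion assay, tested alongside S. aureus, B. cereus and P. aeruginosa. Discs loaded at 10 μg each, with a methanol disc as the negative control.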

Pseudomonas aeruginosa = test: Antimicrobial activity against Pseudomonas aeruginosa at 10 ug/disc by disc diffusion assay; assay type: functional, organism-based
Staphylococcus aureus = test: Antimicrobial activity against Staphylococcus aureus at 10 ug/disc by disc diffusion assay; assay type: functional; details: read-out: IZ
[2] = Antioxidant activity assessed as ferric reducing antioxidant power at 1 mg/ml by FRAP assay; assay type: physicochemical; procedure, shortened: as §1

Row | Activity [1] [µM] | SMILES | zone of inhibition at 10 µg/disc (Bacillus cereus) [mm] | zone of inhibition at 10 µg/disc (Escherichia coli) [mm] | inhibition zone (IZ) (Pseudomonas aeruginosa) | zone of inhibition at 10 µg/disc (Staphylococcus aureus) [mm] | Activity [2] [µM] | inhibition zone (IZ) (Escherichia coli)
1 | 870 | O=C1O[C@H]([C@@H](O)CO)C(O)=C1O [ASCORBIC ACID] | – | – | – | – | – | –
2 | – | CC1(C)S[C@@H]2[C@H](NC(=O)[C@H](N)c3ccccc3)C(=O)N2[C@H]1C(=O)O [AMPICILLIN] | 9 | 20 | inactive | 31 | – | –
3 | – | CO [METHYL ALCOHOL] | 0 | 0 | inactive | 0 | 4.7 | –
4 | – | CC1(C)CCC[C@]2(C)[C@H]3[C@H](O)c4cc(O)c(O)cc4O[C@@]3(C)CC[C@@H]12 (relative stereo) | 3 | – | inactive | 4 | 2500 | inactive
5 | – | CC1(C)CCC[C@]2(C)[C@H]3C=C4C=C(O)C(=O)C=C4O[C@@]3(C)CC[C@@H]12 [PUUPEHENONE] | 3 | – | inactive | 4 | 2600 | inactive
